Experimental data gathered from unrelated publications.
Values after ≈ are worked out from the molar mass of the structure shown.

| SMILES | target or system | assay | system | setting | endpoint | value |
| --- | --- | --- | --- | --- | --- | --- |
| Cc1cccc(N=C2C(=O)Nc3ccccc32)c1 | B16 | cell growth or viability, MTT | – | 48 h | IC50 | 51.9 µM |
| Oc1cc(O)c2c(c1)O[C@H](c1cc(O)c(O)c(O)c1)[C@@H](O)C2 | Streptococcus gordonii | microbial growth, disc diffusion | – | 500 µg/disc | inhibition zone | 11.6 mm |
| CN(C)[C@@H]1C(O)=C(C(N)=O)C(=O)[C@@]2(O)C(O)=C3C(=O)c4c(O)cccc4[C@@](C)(O)[C@H]3C[C@@H]12 | Acinetobacter baumannii | microbial growth, broth dilution | ATCC19606 | – | MIC | 4 µg/mL (≈ 9 µM) |
| Cc1n[nH]c2ccc3nc(-c4ccc(C(=O)NCCN(C)C)cc4)c4c(c3c12)CCCC4 | G-361 | cell growth or viability | – | 72 h | GI50 | 3.49 µM |
| CCc1ccc(N=C2C(=O)N(Cc3ccccc3)c3ccccc32)cc1 | B16 | cell growth or viability, MTT | – | 48 h | IC50 | 0.5 µM |
| O=C1OC[C@H]2OC(O)[C@H](O)[C@@H](O)[C@@H]2OC(=O)c2cc(O)c(O)c(O)c2-c2c(O)c(O)c3oc(=O)c4c(c(O)c(O)c5oc(=O)c2c3c54)-c2c1cc(O)c(O)c2O (mixture of isomers) | Streptococcus gordonii | microbial killing, broth dilution | – | – | MBC | 400 µg/mL |
| C[C@H]1[C@H](NC(=O)/C(=N\OC(C)(C)C(=O)O)c2csc(N)n2)C(=O)N1S(=O)(=O)O | Acinetobacter baumannii | microbial growth, broth dilution | ATCCBAA1605 | – | MIC | > 64 µg/mL |
| CCCCCCC#Cc1cncc(-c2nnc(SCc3cc([N+](=O)[O-])cc([N+](=O)[O-])c3)n2CCCN)c1 | Acinetobacter baumannii | microbial growth, broth dilution | ATCC17978 | – | MIC | 32 µg/mL (≈ 61.1 µM) |
| O=C1O[C@H]2[C@@H]3OC(=O)c4cc(O)c(O)c(O)c4-c4c(O)c(O)c5oc(=O)c6c(c(O)c(O)c7oc(=O)c4c5c76)-c4c(cc(O)c(O)c4O)C(=O)OC[C@H]3OC(O)[C@@H]2OC(=O)c2cc(O)c(O)c(O)c2-c2c1cc(O)c(O)c2O (mixture of isomers) | Streptococcus gordonii | microbial growth, disc diffusion | – | 500 µg/disc | inhibition zone | 14.2 mm |
| CC[C@H]1OC(=O)[C@H](C)[C@@H](O[C@H]2C[C@@](C)(OC)[C@@H](O)[C@H](C)O2)[C@H](C)[C@@H](O[C@@H]2O[C@H](C)C[C@H](N(C)C)[C@H]2O)[C@](C)(O)C[C@@H](C)CN(C)[C@H](C)[C@@H](O)[C@]1(C)O | Acinetobacter baumannii | microbial growth, broth dilution | ATCC19606 | – | MIC | 1 µg/mL (≈ 1.34 µM) |
| CN(C)CCNC(=O)c1ccc(-c2nc3ccc4[nH]ncc4c3c3c2CCCC3)c(F)c1 | G-361 | cell growth or viability | – | 72 h | GI50 | 3.27 µM |
| C[C@@H]1O[C@@H](OC[C@H]2O[C@@H](Oc3c(-c4ccc(O)c(O)c4)oc4cc(O)cc(O)c4c3=O)[C@H](O)[C@@H](O)[C@@H]2O)[C@H](O)[C@H](O)[C@H]1O | Streptococcus gordonii | microbial growth, disc diffusion | – | 500 µg/disc | inhibition zone | 13 mm |
| CCC(C(=O)N1C(=O)C(=Nc2ccc(Cl)cc2Br)c2ccccc21)c1ccccc1 (stereo not shown) | B16 | cell growth or viability, MTT | – | 48 h | IC50 | 27.1 µM |
| CNC(C)C1CCC(N)C(OC2C(N)CC(N)C(OC3OCC(C)(O)C(NC)C3O)C2O)O1 (stereo not shown) | Acinetobacter baumannii | microbial killing, broth dilution | ATCC19606 | 24 h | MBC | 32 mM |
| O=C1C(=Nc2ccc(Cl)cc2)c2ccccc2N1Cc1ccc(Br)cc1 | B16 | cell growth or viability, MTT | – | 48 h | IC50 | 14.1 µM |
| O=C(O[C@@H]1O[C@@H]2COC(=O)c3cc(O)c(O)c(O)c3-c3c(cc(O)c(O)c3O)C(=O)O[C@H]([C@H]1O)[C@@H]2O)c1cc(O)c(O)c(O)c1 | Streptococcus gordonii | microbial growth, disc diffusion | – | 500 µg/disc | inhibition zone | 14 mm |
| FC(F)(F)c1ccc(-c2cc(CNc3cccc4cccnc34)on2)cc1 | Z-138 | cell growth or viability, MTS | – | 72 h | IC50 | 85.9 µM |
| CC(C)c1cccc(C(C)C)c1N=C1C(=O)N(Cc2ccccc2)c2ccccc21 | B16 | cell growth or viability, MTT | – | 48 h | IC50 | 6.77 µM |
| C[C@@H](O)[C@H]1C(=O)N2C(C(=O)O)=C(SCCN=CN)C[C@H]12 | Acinetobacter baumannii | microbial growth, broth dilution | ATCC19606 | – | MIC | 1 µg/mL (≈ 3.34 µM) |
| COc1cc(N=C2C(=O)Nc3ccccc32)cc(OC)c1 | B16 | cell growth or viability, MTT | – | 48 h | IC50 | 3.02 µM |
| CO/N=C(\C(=O)N[C@@H]1C(=O)N2C(C(=O)O)=CCS[C@H]12)c1csc(N)n1 | Acinetobacter baumannii | microbial growth, broth dilution | ATCC19606 | – | MIC | 16 µg/mL (≈ 41.7 µM) |
| O=C1C(=Nc2ccccc2I)c2ccccc2N1Cc1ccc([N+](=O)[O-])cc1 | B16 | cell growth or viability, MTT | – | 48 h | IC50 | 0.27 µM |
| CC1(C)S[C@@H]2[C@H](NC(=O)[C@H](N)c3ccc(O)cc3)C(=O)N2[C@H]1C(=O)O | Acinetobacter baumannii | microbial growth, broth dilution | ATCC19606 | – | MIC | > 64 µg/mL |
| O=C1C(=Nc2ccc(Cl)cc2)c2ccccc2N1Cc1cccc(Cl)c1 | B16 | cell growth or viability, MTT | – | 48 h | IC50 | 1.56 µM |
| O=c1oc2c(O)c(O)cc3c(=O)oc4c(O)c(O)cc1c4c23 | Streptococcus gordonii | microbial killing, broth dilution | – | – | MBC | 400 µg/mL |
